Measured values published in ChEMBL document CHEMBL2163238, “Design, synthesis, and biological evaluation of N-alkylated deoxynojirimycin (DNJ) derivatives for the treatment of dengue virus infection” (J Med Chem, 2012).
≈ marks a conversion by molar mass, not a printed value. Calls of active or inactive are those of the source. The calls are words filed in the database; no cut-off is given here.

Columns and labels:
[1] = Volume of distribution in Sprague-Dawley rat at 5 mg/kg, iv; format: ADME, organism-based; design: dose 5 mg/kg, route intravenous; details: in vivo
CYP2C9 = CYP2C9 (Homo sapiens, UniProt P11712); test: Inhibition of human CYP2C9 at 10 uM; format: ADME
Sequence of CYP2C9 (P11712 whole entry, canonical isoform): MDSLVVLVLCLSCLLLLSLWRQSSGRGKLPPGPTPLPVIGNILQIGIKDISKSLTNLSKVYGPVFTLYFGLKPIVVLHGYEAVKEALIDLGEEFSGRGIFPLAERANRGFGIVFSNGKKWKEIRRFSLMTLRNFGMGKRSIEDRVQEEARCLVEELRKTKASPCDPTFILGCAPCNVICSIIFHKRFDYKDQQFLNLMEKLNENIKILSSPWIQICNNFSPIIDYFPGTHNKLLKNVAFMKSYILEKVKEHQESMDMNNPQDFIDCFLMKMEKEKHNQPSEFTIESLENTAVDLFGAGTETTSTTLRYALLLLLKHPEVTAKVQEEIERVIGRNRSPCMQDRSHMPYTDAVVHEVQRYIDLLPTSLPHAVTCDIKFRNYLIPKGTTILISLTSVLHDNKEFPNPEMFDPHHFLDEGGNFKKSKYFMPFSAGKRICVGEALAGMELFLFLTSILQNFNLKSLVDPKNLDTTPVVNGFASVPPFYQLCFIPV
How it was run: (§1)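 Inhibition of CYP isoforms by compounds tested at 10 μM, given as percent inhibition; contract in vitro ADME panel.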

[2] = Metabolic stability in rat liver microsomes at 60 mins; format: ADME, Microsome; details: read-out: Stability
Dengue virus = test: Antiviral activity against 0.01 MOI DENV infected in human Huh7.5 cells assessed as reduction in viral […] protein level at 0.1 to 100 uM after 2 days by Western blotting; format: functional, organism-based; details: Huh-7
CYP1A2 = target: T1, CYP1A2 (Homo sapiens, UniProt P05177); test: Inhibition of human CYP1A2 at 10 uM; format: ADME
T1 sequence (P05177 whole entry): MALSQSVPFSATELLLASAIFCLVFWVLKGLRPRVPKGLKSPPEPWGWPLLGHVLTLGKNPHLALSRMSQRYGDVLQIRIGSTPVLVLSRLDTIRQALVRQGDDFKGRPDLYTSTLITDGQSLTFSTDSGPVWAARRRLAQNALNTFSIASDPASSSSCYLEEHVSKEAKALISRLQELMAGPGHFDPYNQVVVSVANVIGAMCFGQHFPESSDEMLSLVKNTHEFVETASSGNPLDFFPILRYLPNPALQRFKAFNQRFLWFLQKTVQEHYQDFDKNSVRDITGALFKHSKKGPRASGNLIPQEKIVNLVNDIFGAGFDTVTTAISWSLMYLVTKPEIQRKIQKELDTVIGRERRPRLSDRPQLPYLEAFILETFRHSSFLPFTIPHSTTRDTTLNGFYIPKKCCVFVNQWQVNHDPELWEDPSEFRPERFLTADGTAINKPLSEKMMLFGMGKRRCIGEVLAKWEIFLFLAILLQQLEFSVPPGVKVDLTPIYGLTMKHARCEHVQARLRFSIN
How it was run: (§2)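 Inhibition of CYP isoforms with compound at 10 μM, reported as % inhibition. CYP3A4 run with midazolam or testosterone as substrate.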

[3] = Plasma half life in Sprague-Dawley rat at 5 mg/kg, iv; format: ADME, organism-based; design: dose 5 mg/kg, route intravenous
CYP3A4 [4] = target: T2, CYP3A4 (Homo sapiens, UniProt P08684); test: Inhibition of human CYP3A4 using testosterone as substrate at 10 uM; format: ADME; details: probe testosterone; how it was run: as §2
T2 sequence (P08684 whole entry): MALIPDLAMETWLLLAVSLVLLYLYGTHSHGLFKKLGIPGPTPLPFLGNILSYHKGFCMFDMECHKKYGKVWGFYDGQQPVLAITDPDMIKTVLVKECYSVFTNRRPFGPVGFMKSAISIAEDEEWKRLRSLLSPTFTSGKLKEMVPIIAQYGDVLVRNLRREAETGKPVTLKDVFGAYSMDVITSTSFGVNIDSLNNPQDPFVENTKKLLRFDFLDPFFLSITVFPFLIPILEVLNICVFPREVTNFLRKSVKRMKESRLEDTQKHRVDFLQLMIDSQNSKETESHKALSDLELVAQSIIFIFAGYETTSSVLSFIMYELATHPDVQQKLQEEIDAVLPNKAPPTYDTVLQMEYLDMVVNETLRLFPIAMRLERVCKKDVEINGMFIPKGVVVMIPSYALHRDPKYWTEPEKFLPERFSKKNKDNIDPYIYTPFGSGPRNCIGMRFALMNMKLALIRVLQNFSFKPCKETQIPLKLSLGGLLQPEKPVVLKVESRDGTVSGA

[5] = Metabolic stability in human liver microsomes at 60 mins; format: ADME, Microsome; details: read-out: Stability
[6] = Cytotoxicity against BHK cells assessed as cell viability by MTT assay; format: cell-based, Mesocricetus auratus; details: hamster
[7] = Aqueous solubility in PBS at pH 4; format: physicochemical; details: buffer
Rattus norvegicus [8] = test: Acute toxicity in Sprague-Dawley rat assessed as occurrence of soft feces at 50 to 100 mg/kg, po measured at 1 to 2 days; format: organism-based; design: route oral; details: in vivo
How it was run: (§3)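 Single oral dose (25, 50, 100 or 200 mg/kg, or vehicle) given to 10-week-old male rats, 2 per group. Compound dissolved at 20 mM in PBS with 10% Solutol HS15, shaken 6 h at 37 °C. Animals observed 7 days for clinical signs, body weight and food consumption, then sacrificed on day 8.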

[9] = Plasma protein binding in human plasma; format: ADME, cell-free; details: read-out: PPB (converted)
How it was run: (§4)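 Binding of compound to human, rat or mouse plasma protein, reported as % bound.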

dengue virus type 2 = test: Antiviral activity against 0.01 MOI DENV-2 NGC infected in BHK cells assessed as reduction in viral titer after 48 hrs; format: functional, organism-based
How it was run: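 BHK cells infected with DENV-2 New Guinea C at MOI 0.01 for 1 h. Inoculum removed, then compounds at 0.1–100 μM for 48 h at 37 °C. Supernatants titrated on Vero monolayers as 10-fold dilutions under 0.5% methylcellulose for 3–5 days. Foci detected by 4G2 immunostaining or crystal violet plaques. EC50 from dose–response curves, mean of 3 independent experiments.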

Rattus norvegicus [10] = test: Volume of distribution in Sprague-Dawley rat at 25 mg/kg, po; format: ADME, organism-based; design: dose 25 mg/kg, route oral; details: in vivo
[11] = Metabolic stability in mouse liver microsomes at 60 mins; format: ADME, Microsome; details: read-out: Stability
MDBK = test: Competitive inhibition of endoplasmic reticulum-resident alpha-glucosidase in MDBK cells infected with 1 MOI BVDV assessed as decrease in viral E2 protein mobility at 0.8 to 100 uM after 24 hrs by Western blotting; format: cell-based; details: Bos taurus
How it was run: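 MDBK cells infected with BVDV at MOI 1 for 1 h, then compounds at 0.8, 4.0, 20 and 100 μM. Cells lysed in Laemmli buffer, run on 12% polyacrylamide gel and transferred to nitrocellulose. BVDV E2 mobility probed with monoclonal WB166 and β-actin detected in parallel. IR-dye secondary antibody, Odyssey imaging.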

[12] = Cytotoxicity against MDBK cells assessed as cell viability by MTT assay; format: cell-based, Bos taurus; details: cattle
[13] = Aqueous solubility in PBS at pH 7.4; format: physicochemical; details: buffer
CYP2D6 = CYP2D6 (Homo sapiens, UniProt P10635); test: Inhibition of human CYP2D6 at 10 uM; format: ADME; how it was run: as §1
Sequence of CYP2D6 (P10635 whole entry): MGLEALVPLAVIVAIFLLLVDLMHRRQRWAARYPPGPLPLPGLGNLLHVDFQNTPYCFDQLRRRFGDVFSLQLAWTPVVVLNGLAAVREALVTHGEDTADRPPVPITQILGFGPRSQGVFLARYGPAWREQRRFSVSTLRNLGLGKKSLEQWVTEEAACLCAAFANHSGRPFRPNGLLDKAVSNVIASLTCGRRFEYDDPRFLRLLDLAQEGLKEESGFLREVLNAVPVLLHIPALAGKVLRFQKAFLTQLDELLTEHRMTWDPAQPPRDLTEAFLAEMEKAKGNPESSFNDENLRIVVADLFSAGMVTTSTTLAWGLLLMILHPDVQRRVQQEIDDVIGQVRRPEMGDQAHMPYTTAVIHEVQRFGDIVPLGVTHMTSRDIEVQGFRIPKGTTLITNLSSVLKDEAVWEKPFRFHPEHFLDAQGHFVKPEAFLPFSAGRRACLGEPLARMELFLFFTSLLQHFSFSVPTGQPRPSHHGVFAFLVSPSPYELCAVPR

CYP2C19 = CYP2C19 (Homo sapiens, UniProt P33261); test: Inhibition of human CYP2C19 at 10 uM; format: ADME; how it was run: as §2
Sequence of CYP2C19 (P33261 whole entry): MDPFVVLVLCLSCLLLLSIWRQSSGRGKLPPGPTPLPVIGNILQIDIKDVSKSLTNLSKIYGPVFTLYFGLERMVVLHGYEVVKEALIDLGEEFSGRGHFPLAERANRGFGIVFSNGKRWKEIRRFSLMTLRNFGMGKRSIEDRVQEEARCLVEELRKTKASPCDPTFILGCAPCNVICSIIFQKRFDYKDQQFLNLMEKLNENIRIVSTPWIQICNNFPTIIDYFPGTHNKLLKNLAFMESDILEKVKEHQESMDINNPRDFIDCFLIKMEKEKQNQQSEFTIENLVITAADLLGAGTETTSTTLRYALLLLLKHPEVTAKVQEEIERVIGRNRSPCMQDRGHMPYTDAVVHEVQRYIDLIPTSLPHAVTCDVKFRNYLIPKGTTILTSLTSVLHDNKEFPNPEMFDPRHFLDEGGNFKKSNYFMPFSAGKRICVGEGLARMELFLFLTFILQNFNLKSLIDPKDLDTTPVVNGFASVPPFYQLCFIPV

[14] = Cytotoxicity against human Huh7.5 cells assessed as cell viability by DRAQ5 and Sapphire 700 staining; details: huh-7
in vivo = details: Sprague-Dawley, rat, po, 25 mg/kg
CYP3A4 [15] = target: T2, CYP3A4; test: Inhibition of human CYP3A4 using midazolam as substrate at 10 uM; format: ADME; details: probe midazolam; how it was run: as §2
Rattus norvegicus [16] = test: Acute toxicity in Sprague-Dawley rat assessed as body weight loss at 25 to 200 mg/kg, po after 7 days; format: organism-based; design: dose 25-200 mg/kg, route oral; details: in vivo, 168 h; how it was run: as §3
[17] = Antiviral activity against 1 MOI BVDV NADL infected in MDBK cells assessed as reduction in viral titer after 22 hrs; format: functional, cell-based, Bovine viral diarrhea virus 1-NADL; details: Bovine viral diarrhea virus isolates and strains, MDBK, 22 h
How it was run: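 MDBK cells (2×10^5) infected 24 h after seeding with BVDV NADL at MOI 1, with 1 h adsorption at 37 °C. Washed, then compounds at 0.1–100 μM. Media harvested 22 h post-infection and plaque-titrated on MDBK under 1% methylcellulose for 3 days. Plaques counted directly or after neutral red staining. EC50 from dose–response curves, mean of 3 independent experiments.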

Rattus norvegicus [18] = test: Acute toxicity in Sprague-Dawley rat assessed as occurrence of diarrhea at 200 mg/kg, po measured at 1 to 2 days; format: organism-based; design: dose 200 mg/kg, route oral; details: in vivo; how it was run: as §3
[19] = Plasma protein binding in rat plasma; format: ADME, cell-free; details: read-out: PPB (converted); how it was run: as §4
[20] = Plasma protein binding in mouse plasma; format: ADME, cell-free; details: read-out: PPB (converted); how it was run: as §4
Rattus norvegicus [21] = test: Acute toxicity in Sprague-Dawley rat assessed as mortality at 25 to 200 mg/kg, po after 7 days; format: organism-based; design: dose 25-200 mg/kg, route oral; details: in vivo, 168 h

OC[C@@H]1[C@@H](O)[C@H](O)[C@@H](O)CN1CCCCCCOc1cc(F)ccc1F
Vd [1]: 3.1 L/kg | inhibition at 10 µM (CYP2C9): 7.1% | remaining at 1 h [2]: 79% | Activity (Dengue virus): Active | inhibition at 10 µM (CYP1A2): 24.4% | half-life [3]: 1.44 h | inhibition at 10 µM (CYP3A4 [4]): -1.9% | remaining at 1 h [5]: 91% | CC50 [6]: > 500000 nM | solubility [7]: 296 µM (≈ 111 µg/mL) | Activity (Rattus norvegicus [8]): Toxic | fraction unbound [9]: 0.26 | Activity (dengue virus type 2): Dose-dependent effect | EC50 (dengue virus type 2): 400 nM | Vd (Rattus norvegicus [10]): 17.2 L/kg | remaining at 1 h [11]: 91% | inhibition (MDBK): Active | CC50 [12]: > 500000 nM | solubility [13]: 292 µM (≈ 110 µg/mL) | inhibition at 10 µM (CYP2D6): 11.4% | inhibition at 10 µM (CYP2C19): 1.6% | Activity [14]: Non-toxic | Tmax (in vivo): 4.2 h | inhibition at 10 µM (CYP3A4 [15]): 10.9% | Activity (Rattus norvegicus [16]): Non-toxic | EC50 [17]: 500 nM | Activity (Rattus norvegicus [18]): Toxic | fraction unbound [19]: 0.32 | fraction unbound [20]: 0.23 | Activity (Rattus norvegicus [21]): Non-toxic
